Screening data as filed in PubChem.
An excerpt weighted towards active compounds, which were near 1.7% of everything screened.
Neddyl block: blocks human cullin neddylation | P61081+Q13564 | TR-FRET cullin neddylation, biochemical | inhibition, % at 25 µM | hit rate 0.58% among 360,000; in the data active = inhibition above about 36%
Pemphigus Ab inh: blocks pemphigus antibody binding to human desmoglein-3; P32926; DSG3-coupled beads, scFv-anti-DSG3-GFP binding, flow cytometry; hits give low values; binding (percent of control), % at 10 µM; hit rate 0.48% among 310,000; AID 588358;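 active = binding more than 3 SD below its plate's average and above zero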;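 note: hits lower antibody fragment binding to DSG3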
Arr AP2 block: inhibitors of human beta-arrestin and AP2 interaction; FITC-arrestin peptide / GST-AP2 beads, flow cytometry; AP2 beta2 appendage carries R879A mutation; inhibition, % at 10 µM; hit rate 0.31% among 340,000;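 active = inhibition above a set limit, near 3 SD of compounds lacking own fluorescence, cut at about 54% in these data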;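 note: plate controls were DMSO wells for no effect and 5 µM unlabelled arrestin peptide for full effect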
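Assay system: GST-AP2 R879A bound to glutathione beads, E. coli-expressed; Medium: PBS with 0.05% Tween 20 and 0.1% BSA; Also added: fluorescein-tagged arrestin peptide at 50 nM final; Timing: 12 min plus 1 h, RT; Measured by: flow cytometry, FL1 (488/535 nm); Evaluation: percent drop in bead-associated FITC signal.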
Efflux pump inh: antifungal efflux pump inhibition, Nile Red retention | S. cerevisiae Candida pump triplex | hit rate 0.44% among 330,000 | inhibition, % at 10 µM;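 active = plate passing quality check with inhibition over a set limit, or well fluorescence over plate mean plus 4 SD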;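 note: Nile Red retained in pooled yeast measured as flow cytometry median fluorescence; 0% = buffer negative control and 100% = Enniatin B positive control; higher means more Nile Red kept so more efflux inhibition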
* marks the source's active call; other numbers are inactive results; i = inactive; · = no result given; ! = not confirmed by another sample.

SMILES | Neddyl block | Pemphigus Ab inh | Arr AP2 block | Efflux pump inh
CCc1cc2c(=O)c(-c3nc4ccccc4n3C)c(COCC(=O)O)oc2cc1OC(=O)C(C)(C)C | 31 | 98 | 31 | 0
COc1ccc2cc(C#N)c(SCC(=O)N3CC(=O)Nc4ccccc43)nc2c1 | -415 | 69* | -5 | 0
CCN(C(=O)COC(=O)c1oc2ccc(OC)cc2c1C)C1CCCCC1 | 52* | 98 | 3 | 0
CC(C)c1cc(C(=O)N2CCCC(CCC(=O)N3CCN(c4ccccn4)CC3)C2)no1 (centres undefined) | 3 | 101 | 2 | 0
O=C(CN1CCCC1)N1CCCc2c1c(=O)oc1ccc(OCc3ccccc3)cc21 | 50* | · | -6 | 0
COCCNC(=O)COC(=O)c1cc(-c2ccc(OC)cc2)nc2ccccc12 | 44* | 96 | 18 | 0
Cc1ccccc1-c1cc(C(=O)NCc2ccc(OC(F)(F)F)cc2)n(CC2CC(c3cccnc3)=NO2)n1 (centres undefined) | 9 | 101 | 1 | 0
CC(Sc1ncccn1)C(=O)Nc1ccc2c(c1)OCO2 (centres undefined) | 12 | · | -8 | 0
O=C(c1ccc(Cl)c(Cl)c1)c1cnc(Nc2ccccc2)s1 | -3 | -25* | 8 | 0
O=C(COc1ccc(Cl)cc1)Nc1ccc(N2CCN(C(=O)c3ccco3)CC2)cc1 | -3 | 72* | 29 | 0
Cc1cc(C)cc(OCC(=O)N/N=C\c2cn(C)nc2C)c1 | 0 | 85 | -8 | 0
CN(C)S(=O)(=O)n1cc(/C=C(\NC(=O)c2ccccc2F)C(=O)N2CCOCC2)c2ccccc21 | 35 | 18* | 7 | 0
COc1ccccc1NS(=O)(=O)c1cc(C(=O)NCC(c2ccc(F)cc2)N2CCOCC2)ccc1C (centres undefined) | -3 | 105 | 27 | 0
Nc1ncnc2oc(-c3ccco3)c(-c3ccco3)c12 | 43* | 52* | 24 | 0
COc1ccc2c(c1)c(C)cc[n+]2Cc1ccccc1 | 43* | 93 | 1 | 0
O=C1CCCC(=O)N1c1ccc(NCCOCCO)c([N+](=O)[O-])c1 | -26 | 95 | 17 | 0
Cc1cc(C)cc(C(=O)Nc2ccncc2)c1 | 0 | 114 | 3 | 1
O=Cc1c(OCc2ccccc2)ccc2ccccc12 | -33 | 95 | 10 | 0
COc1ccccc1Nc1ncc(C(=O)N2CCN(Cc3ccc(OC)c(OC)c3OC)CC2)c2ccccc12 | 44* | 99 | -7 | 0
CC(C)(C)NC(=O)CC1C[C@H](C(=O)N2CCOCC2)[C@@]2(C)c3[nH]c4ccccc4c3CCN2C1=O (some centres undefined) | -3 | 101 | 4 | 0
CCOc1cccc(C(=O)Nc2ccc(N3CCN(S(C)(=O)=O)CC3)cc2)c1 | 35 | -22* | 13 | 0
Cc1cccc(C)c1NC(=O)CN(C)CC(=O)N1CC(=O)Nc2ccccc21 | -7 | 95 | -14 | 0
N#C/C(C(=O)NCc1ccccc1)=C1/N=C(NC(=O)c2cccs2)c2ccccc21 | -87 | 85* | 4 | 0
CCOc1ccccc1CNS(=O)(=O)c1cnc[nH]1 | 6 | 98 | 35 | 0
COc1ccc2oc(C(=O)OCC(=O)N3CC(C)CC(C)C3)c(C)c2c1 (centres undefined) | 60* | 102 | 18 | 0
SMILES | Neddyl block | Pemphigus Ab inh | Arr AP2 block | Efflux pump inh
COc1ccc([N+](=O)[O-])cc1NC(=S)NC(C)=O | -33 | 101 | -9 | 0
O=C1NC(=S)NC1=Cc1ccco1 | -11 | 78* | 5 | ·
CCOc1ncccc1C(=O)Nc1cc(S(=O)(=O)N2CCCCCC2)ccc1OC | 7 | 102 | -5 | ·
CCCC(c1nnnn1CS(=O)(=O)c1ccc(C)cc1)N1CCN(CC)CC1 (centres undefined) | -1 | 102 | 29 | 1
C=CCN1C(=O)/C(=C/c2ccsc2)SC1=S | -16 | 77 | 7 | 0
COc1ccccc1NC(=O)COc1cccc2c1CCNC2=O | 3 | 96 | -1 | 0
O=C(Nc1cc(S(=O)(=O)N2CCCCCC2)ccc1OCC(F)(F)F)c1ccc(=O)[nH]c1 | -20 | · | -5 | 0
O=S(=O)(Nc1ccc(-c2cn3cccnc3n2)cc1)c1ccccc1 | · | 106 | 4 | 0
CC12CCC(=O)N1C(C(=O)Nc1ccc(Cl)c(Cl)c1)CS2 (centres undefined) | 7 | 98 | -4 | 0
COc1ccc2nc(NC(=O)c3sc4nc(C)cc(C)c4c3N)sc2c1 | · | 74* | -14 | 0
CC(CCc1ccccc1)NC(=O)c1ccc2nc(N3CCOCC3)sc2c1 (centres undefined) | 1 | 105 | -7 | 0
CCOC(=O)C1=C(COC(=O)c2ccccc2[N+](=O)[O-])NC(=O)NC1C (centres undefined) | -12 | 95 | 0 | 0
CCOC(=O)c1c(-c2ccccc2)n(C)c2ccc(O)cc12 | 42* | 105 | -8 | 0
O=C(O)C(Cc1c[nH]c2ccccc12)NS(=O)(=O)c1ccccc1 (centres undefined) | 2 | 106 | 5 | 0
COc1cccc(CNC(=O)c2ccc(NC(=O)C3=CSCCO3)cc2)c1 | 0 | 107 | 11 | 0
CCCOc1cccc(C(=O)Nc2ccc(Br)cc2F)c1 | 3 | 62* | -2 | 0
COc1ccccc1NS(=O)(=O)c1ccc(O)c(NC(=S)NCC2CCCO2)c1 (centres undefined) | 13 | 97 | -3 | 0
O=C(CCN1C(=O)/C(=C/c2ccc(F)cc2)SC1=S)NC1C=CS(=O)(=O)C1 (centres undefined) | -38 | 60* | 14 | 0
CNC(=O)NC(=O)C(C)OC(=O)c1c2c(nc3ccccc13)/C(=C/c1cccs1)CC2 (centres undefined) | 45* | 106 | 7 | -1
CCSc1ccccc1-c1nc(-c2ccncc2)no1 | -83 | 70* | 8 | 0
CCc1ccccc1Nc1ccc(C(=O)O)cc1N | 25 | 110 | 6 | 0
O=c1c2ccccc2[nH]c2ccc(O)cc12 | 42* | 95 | 42 | 0
COC(=O)c1ccc2c(=O)n(CCCCCC(=O)O)c(=O)[nH]c2c1 | 48* | 102 | -1 | 0
NC(CSC(c1ccccc1)(c1ccccc1)c1ccc2c(c1)OCO2)C(=O)O (centres undefined) | 0 | 93* | · | ·
COc1ccc(-c2cc(C(=O)N/N=C(\C)c3cccnc3)c3ccccc3n2)cc1 | · | 106 | -1 | 0
SMILES | Neddyl block | Pemphigus Ab inh | Arr AP2 block | Efflux pump inh
Nc1cc(Cl)ccc1C(=O)OCC(=O)NCc1cccs1 | 56* | 106 | -1 | 0
CC(C)(C)c1ccc(OCCCC(=O)NC2=NCCS2)cc1 | 0 | -19* | 8 | 0
CCOc1ccccc1NCc1cc(=O)oc2cc(C)c(O)cc12 | 5 | 86* | 15 | 0
O=S(=O)(c1cccs1)N1CCC(CO)(Cc2cccc(F)c2)CC1 | 2 | 101 | -4 | 0
CCCNc1ncnc2[nH]ncc12 | -3 | 115 | 14 | ·
Cc1ccc(-c2cc(C(=O)Nc3cccnc3)c3ccccc3n2)o1 | 1 | 81* | 11 | 0
NS(=O)(=O)c1ccc(N/N=C/c2ccc3c(c2)OCO3)c([N+](=O)[O-])c1 | -9 | 31* | -15 | 0
O=S(=O)(Nc1nc2ccccc2nc1Nc1ccc2c(c1)OCCO2)c1cccs1 | 42* | 98 | 30 | 0
COc1ccc2oc(C(=O)OCC(=O)N(C)c3c(N)n(Cc4ccccc4)c(=O)[nH]c3=O)c(C)c2c1 | 58* | 116 | -15 | 0
